TRPC4 potent – positive allosteric modulators of TRPC4, primary screen, cell-based, mouse TRPC4beta, HEK293 mu-opioid, Fluo-4 calcium | AID 2227, 2009 | hit rate 0.42% among 310,000 | DAMGO EC20, Fluo-4 Ca2+ flux; active compounds read high | B-score at 10 µM | Short transient receptor potential channel 4 (Mus musculus), Q9QUQ5;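 active = B-score of calcium response area above 5 SD of library B-scores, with initial fluorescence ratio within 5 SD of library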;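 note: B-score of integrated fluorescence ratio over time as area under calcium response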
TRPC6 act – mouse TRPC6 channel activators, primary screen, cell-based, HEK293, membrane potential dye. hit rate 0.13% among 310,000. AID 2550, 2010. HEK293-TRPC6 membrane potential dye fluorescence; active compounds read high. Short transient receptor potential channel 6 (Mus musculus), Q61143. B-score at 10 µM;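 active = B-score of the integrated fluorescence ratio above library mean plus 3 SD, and starting fluorescence ratio within library mean plus 5 SD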;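 note: higher score means more depolarization so channel activation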
TRPC4 inh – inhibitors of mouse TRPC4 channel, primary screen, Fluo4 calcium, HEK293 TRPC4beta/mu-opioid cells; hit rate 0.39% among 300,000; B-score at 10 µM; DAMGO-evoked Fluo4 calcium flux; active compounds read low; Short transient receptor potential channel 4 (Mus musculus), Q9QUQ5; AID 2247, 2010;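 active = B-score over 3 SD under the library average, no early fluorescence shift, positive overall ratio signal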
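material = TRPC4beta/mu-opioid receptor HEK293 cell line | probe or stimulus = sequential submaximal and maximal DAMGO stimulation | compound dosing = one concentration per compound | measured by = Fluo4 Ca2+ flux fluorescence | evaluation = integrated fluorescence ratio relative to baseline, converted to per-well B score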
TRPC4 act – activators of mouse TRPC4 channel, primary screen, Fluo4 calcium, HEK293 TRPC4beta/mu-opioid cells; Short transient receptor potential channel 4 (Mus musculus), Q9QUQ5; Fluo4 calcium fluorescence; active compounds read high; B-score at 10 µM; hit rate 0.49% among 310,000;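 active = B-score above 5 SD of library B-scores, and initial fluorescence ratio not above library mean plus 5 SD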;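 note: positive B-score marks a calcium rise read as TRPC4 activation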
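System: HEK293 cells stably co-expressing mouse TRPC4beta and mu-opioid receptor; Schedule: Fluo4 dye loading 45 min at room temperature, 110 s recording; Detection: Fluo4 fluorescence, kinetic; Evaluation: B-scored integrated calcium fluorescence ratio; Controls: buffer (low) and maximal DAMGO (high).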
TRPC6 inh – mouse TRPC6 channel inhibitors, primary screen, cell-based, HEK293, membrane potential dye. hit rate 1.1% among 310,000. Short transient receptor potential channel 6 (Mus musculus), Q61143. ACh-evoked depolarization; active compounds read low. B-score at 10 µM. AID 2553, 2010;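 active = B-score under library mean minus 3 SD, initial fluorescence not abnormally high, positive integrated signal ratio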;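 note: B-score derived from integrated fluorescence ratio over the kinetic read; more negative B-score means stronger inhibition of depolarization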
Platelet DG rel – inhibitors of platelet dense granule secretion, primary screen, cell-based, MLPCN, human platelets; human platelet-rich plasma, SFLLRN dense granule ATP release, luminescence; hit rate 0.22% among 300,000; inhibition, %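 (compounds screened at 7.5 µM in platelet-rich plasma)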;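 active = mean replicate score, as percent of positive control, at or above 50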
* = called active by the depositor; i = inactive; nt = no result given. Sampled rows, rich in hits. Any-hit rate of the full collection: about 2.5%.

SMILES	TRPC4 potent	TRPC6 act	TRPC4 inh	TRPC4 act	TRPC6 inh	Platelet DG rel
O=Cc1coc2c(ccc3ccccc32)c1=O	i	i	-5*	i	i	-2
O=C1CC(N2CCN(c3nc4ccccc4s3)CC2)C(=O)N1c1cccc(F)c1 (configuration not stated)	10*	i	i	i	i	4
CCN(CC)c1ccc(/C=N/NC(=O)c2ccoc2C)c(O)c1	i	i	i	i	i	117*
COc1cccc(-c2nc(SCC(=O)Nc3nc(-c4ccccc4)c(C)s3)[nH]c(=O)c2C#N)c1	i	i	i	i	i	-10
CCOC(=O)c1sc(NC(=O)c2sccc2C)cc1C	i	i	i	i	i	62*
Cc1c(C(=O)N2CC(C)OC(C)C2)[nH]c2ccc(Br)cc12 (configuration not stated)	i	i	i	i	i	1
Cc1ccc(C(C)C)cc1OCC(=O)N1CCN(C(=O)c2ccco2)CC1	i	i	i	i	i	10
N=c1c(C(=O)NC2CCCCC2)cc2c(=O)n3ccccc3nc2n1Cc1ccco1	i	i	i	i	i	8
Cc1ccc(C)c(OCCCN2CCNCC2)c1	i	i	i	i	i	4
Clc1cccc(/C=N/N2CCN(Cc3ccccc3)CC2)c1	i	i	i	i	i	16
CC1(C)Cc2[nH]c3ccccc3c2C(C)(C)N1	i	i	i	i	i	-1
Cc1nn(C)cc1/C=N/NC(=O)C(C)(C)Oc1ccc(Cl)cc1	11*	i	i	i	i	5
CC(OC(=O)c1ccc(OCC2CCCO2)cc1)C(=O)N(C)Cc1ccccc1 (configuration not stated)	i	i	i	i	i	-2
O=C(Nc1ccccc1N1CCN(C(=O)c2ccc(Cl)cc2)CC1)c1cccc([N+](=O)[O-])c1	i	i	-6*	i	i	-2
CCOC(=O)CN1C2=NCCN2c2ccccc21	i	i	i	i	i	-2
CCOc1cc2c3c(c1)C(C)=CC(C)(C)N3C(=O)C2=O	i	i	i	i	i	-4
O=C(Nc1ccc(COc2ccccc2)cc1)Nc1cccc(C(=O)O)c1	i	i	i	i	i	-4
COC(=O)c1cc(CSC(=N)N)ccc1OCCC(C)C	i	i	i	i	i	1
CCc1nc(SCC(=O)NC2CCCC2)c2oc3ccccc3c2n1	i	i	i	i	i	17
CCN1CCSc2ccc(C(=O)NCc3cccc(Br)c3)cc21	i	i	i	i	i	-1
CN1CCN(NC(=O)CN(C)S(=O)(=O)c2cc(Cl)ccc2Cl)CC1	i	i	i	84*	i	-1
CCOC(=O)C1(CCOc2ccccc2)CCN(Cc2cnc(C)s2)CC1	i	i	i	115*	i	-4
Cc1ccccc1OC(C)C(=O)N1CCN(c2ccccn2)CC1 (configuration not stated)	i	i	i	i	i	-3
Cc1cc([N+](=O)[O-])ccc1NCc1ccccc1	i	i	-7*	i	i	1
CC(c1nccs1)N(C)C(=O)CCc1nnc(CCc2ccccc2)o1 (configuration not stated)	i	i	i	i	i	-2
SMILES	TRPC4 potent	TRPC6 act	TRPC4 inh	TRPC4 act	TRPC6 inh	Platelet DG rel
CCn1cc(CN2CCC(n3nccc3NC(=O)Cc3ccccc3)CC2)cn1	i	i	i	i	i	-7
OC(CNC1CCCc2ccccc21)COc1ccc2ccccc2c1 (configuration not stated)	i	i	i	101*	i	-10
COc1ccc(OC2CCN(S(=O)(=O)c3cccc(F)c3)CC2)cc1	11*	i	i	i	i	-2
Cc1ccc(CN2CCC(n3nccc3NC(=O)CCOc3ccccc3)CC2)cc1C	i	i	-6*	i	i	1
O=C(NC1CCCC1)c1sc(=S)n2c1[nH]c(=O)c1ccccc12	i	i	i	83*	i	7
NCCCNC(=O)c1cc2ccccc2[nH]1	i	i	i	106*	i	17
OC(CNCCc1ccc(C(F)(F)F)cc1)COc1ccc2ccccc2c1 (configuration not stated)	24*	i	i	i	i	8
COC(=O)c1cc2c(=O)c3ccccc3oc2nc1/C=C/N(C)C	i	i	i	69*	i	12
COc1cc(/C=N/Nc2nncn2/N=C/c2ccc(O)c(OC)c2)ccc1O	i	i	i	i	i	56*
CCN1CCN(c2ccc(S(=O)(=O)N3CCCCC3)cc2NC(=O)c2cccc(C)c2)CC1	i	i	i	i	i	-3
Cc1ccc(S(=O)(=O)NCC(=O)OCC(=O)NC(=O)c2cccn2C)cc1	i	i	i	i	i	0
Cc1ccc(NS(=O)(=O)c2cc(C(=O)NCc3ccccn3)ccc2Cl)cc1C	11*	i	i	i	i	2
CCOC(=O)C1=C(C)OC(N)=C(C#N)C1c1ccc(C)s1 (configuration not stated)	i	i	i	i	i	3
Cc1cc(C(=O)Cn2nnc3ccccc3c2=O)c(C)n1-c1ccccc1F	14*	i	i	i	i	-2
Fc1ccc(C(c2nnnn2Cc2cccs2)N2CCN(C3CCCCC3)CC2)cc1 (configuration not stated)	i	i	i	138*	i	5
Cc1ccccc1C(=O)NNC(=S)NC(=O)c1ccccc1	i	i	i	205*	i	-5
CCCCc1nnc(NC(=O)C2CCN(c3ncnc4sc(C)c(C)c34)CC2)s1	93*	i	i	i	i	20
CCOC(=O)CNS(=O)(=O)c1ccc(S(=O)(=O)NC2CC2)cc1	i	i	i	i	i	10
CCCCOc1ccc(Nc2cc(Cl)ccc2C(=O)O)cn1	i	i	-7*	i	i	-3
Cc1ccc(OCC(O)CN2CCN(Cc3ccc4c(c3)OCO4)CC2)cc1C (configuration not stated)	i	i	i	i	i	4

Bioassay records: PubChem BioAssay, several laboratories
